Assay results as given in publication PMC9582641 (Molecular Biology of the Cell, 2022).
Where no end group is shown, it is not given here. [ ]: non-standard residue; d: D form. Lys(Me3) = C[N+](C)(C)CCCC[C@H](N)C(=O)O; pT = C[C@@H](OP(=O)(O)O)[C@H](N)C(=O)O; Lys(Me2) = CN(C)CCCC[C@H](N)C(=O)O; Lys(Me) = CNCCCC[C@H](N)C(=O)O

Key:
U2OS cells [1] = experiment: Histone H3K4ac immunoblot in U2OS cells after HAT inhibition or Tip60 depletion; format: cell-based; settings: for H3K4ac level: U2OS cells, anti-H3K4ac immunoblot
How it was run: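 Asynchronous and nocodazole-arrested mitotic U2OS cells were treated with the Tip60 acetyltransferase inhibitor Nu9056 for 1 h. Separately, U2OS cells engineered for doxycycline-induced shRNA against Tip60 were depleted of Tip60. Histone H3 K4 acetylation was read by immunoblot with anti-H3K4ac antibody at 1:1000.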

U2OS cells [2] = experiment: Aurora B at centromeres of interphase; format: cell-based; settings: interphase (S/G2) cells, immunofluorescence, ACA mask
hSurvivin = hSurvivin (Homo sapiens, UniProt O15392); settings: ITC, pH 7.2, 25°C; ref Niedzialkowska et al. (2012); cited from earlier work
Chain of hSurvivin (O15392 whole entry): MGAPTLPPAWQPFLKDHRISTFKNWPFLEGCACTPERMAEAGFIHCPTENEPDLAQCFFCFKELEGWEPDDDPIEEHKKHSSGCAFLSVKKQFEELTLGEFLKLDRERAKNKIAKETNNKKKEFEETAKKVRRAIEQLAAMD

U2OS cells [3] = format: cell-based; settings: HDAC3 shRNA, immunofluorescence
[4] = target: human Survivin (hSurvivin) (human, UniProt O15392 1-142); experiment: ITC
Chain of human Survivin (hSurvivin) (O15392 whole entry): as above

Molecule | dH [4] [kcal/mol] | stoichiometry N [4] | other results
Clc1ccc(-c2csc(NN=C3CCCC3)n2)cc1 [CTPH2] |  |  | H3K4ac level (U2OS cells [1]): not GCN5 (CTPH2) or p300/CBP (Inhibitor VI) resulted in decreased H3K4ac levels
c1cc(SSc2ccns2)sn1 [Nu9056] |  |  | Aurora B localization at centromeres in interphase cells (U2OS cells [2]): leads to Aurora B localization at centromeres in interphase (S/G2) cells; H3K4ac level (U2OS cells [1]): resulted in decreased H3K4ac levels; H3K4ac level in mitotic cells (U2OS cells [1]; mitotic U2OS cells, nocodazole arrested, Nu9056 for 1 h, immunoblot): also sensitive to the Tip60 inhibitor
H3(1-12): first 12 amino acids of histone H3; values from Niedzialkowska et al. (2012) |  |  | –TΔS (hSurvivin): –4040 cal/mol
H3T3ph(1-12): histone H3 residues 1-12 with T3 phosphorylation; values from Niedzialkowska et al. (2012) |  |  | –TΔS (hSurvivin): –2800 cal/mol
shHDAC3: HDAC3 shRNA targeting sequence AGAAGTCCACTACCTGGTT (the letters are possibly those of the target site) |  |  | Aurora B at centromeres after HDAC3 depletion (U2OS cells [3]): most of the Aurora B remains on noninner centromeric (chromosome arm) regions after HDAC3 depletion
AR[pT][Lys(Me)]QTARKSTG (peptide, UniProt P68431 2-13, looked up) [histone H3 peptide H3T3phK4me1(1-12)] | -4.692 ± 0.026 | 1.03 ± 0.005 | 
ART[Lys(Me2)]QTARKSTG (peptide, UniProt P68431 2-13, looked up) [histone H3 peptide H3K4me2(1-12)] | -2.61 ± 0.04 | 0.899 ± 0.01 | 
ART[Lys(Me)]QTARKSTG (peptide, UniProt P68431 2-13, looked up) [histone H3 peptide H3K4me1(1-12)] | -2.68 ± 0.06 | 1.08 ± 0.012 | 
AR[pT]K(Ac)QTARKSTG (peptide, UniProt P68431 2-13, looked up) [histone H3 peptide H3T3phK4ac(1-12)] | -7.3 ± 0.1 | 0.965 ± 0.009 | 
ART[Lys(Me3)]QTARKSTG (peptide, UniProt P68431 2-13, looked up) [histone H3 peptide H3K4me3(1-12)] | -6 ± 0.7 | 0.83 ± 0.07 | 
AR[pT][Lys(Me3)]QTARKSTG (peptide, UniProt P68431 2-13, looked up) [histone H3 peptide H3T3phK4me3(1-12)] | -4.63 ± 0.09 | 1.21 ± 0.02 | 
AR[pT][Lys(Me2)]QTARKSTG (peptide, UniProt P68431 2-13, looked up) [histone H3 peptide H3T3phK4me2(1-12)] | -6.25 ± 0.06 | 0.873 ± 0.004 | 
